Laboratory results reported in ChEMBL document CHEMBL1140158, “Soluble 3',6-substituted indirubins with enhanced selectivity toward glycogen synthase kinase -3 alter circadian period” (J Med Chem, 2008).
Active and inactive are the calls of the source. The calls are words filed in the database; no cut-off is given here.

Columns and labels:
[1] = tested on: Glycogen synthase kinase-3 (Sus scrofa); experiment: Inhibition of pig GSK3alpha/beta
[2] = Lipophilicity, log D of the compound; type: physicochemical; conditions: octanol/water
[3] = Solubility in water; type: physicochemical
In short: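 Excess solid in double-distilled water was sonicated 5 min, then stirred overnight to equilibrium at 25 ± 0.1 °C and centrifuged. Supernatant absorbance was read at 515–518 nm and quantified against per-compound standard reference curves.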

[4] = Dissociation constant, pKa of the compound; type: physicochemical
[5] = Inhibition of human recombinant CDK5/p25 expressed in Escherichia coli
SH-SY5Y = experiment: Cytotoxicity against human SH-SY5Y cells after 48 hrs by MTS reduction assay; type: cell-based
Rat1 = experiment: Effect on circadian rhythm in Pper2::Fluc transfected Rat1 cells assessed as shortening of period length at 10 uM; type: functional, cell-based; conditions: Rattus norvegicus
In short: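 Rat-1 fibroblasts stably carrying PPer2::Fluc, grown to confluence, synchronized with 0.1 μM dexamethasone (1 h in Experimental, 2 h in legend), then moved to phenol-red-free assay medium with 0.1 mM luciferin. Compounds at 10 μM added before dish sealing and left continuously; DMSO solvent control. Luminescence recorded 4–5 days or more; period derived by regression analysis.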

[6] = target: T1, Glycogen synthase kinase-3 (Homo sapiens, UniProt P49840+P49841); experiment: Inhibition of GSK3-mediated beta-catenin phosphorylation in human SH-SY5Y cells in presence of MG132 by Western blot analysis
T1 sequence (P49840 whole entry, looked up): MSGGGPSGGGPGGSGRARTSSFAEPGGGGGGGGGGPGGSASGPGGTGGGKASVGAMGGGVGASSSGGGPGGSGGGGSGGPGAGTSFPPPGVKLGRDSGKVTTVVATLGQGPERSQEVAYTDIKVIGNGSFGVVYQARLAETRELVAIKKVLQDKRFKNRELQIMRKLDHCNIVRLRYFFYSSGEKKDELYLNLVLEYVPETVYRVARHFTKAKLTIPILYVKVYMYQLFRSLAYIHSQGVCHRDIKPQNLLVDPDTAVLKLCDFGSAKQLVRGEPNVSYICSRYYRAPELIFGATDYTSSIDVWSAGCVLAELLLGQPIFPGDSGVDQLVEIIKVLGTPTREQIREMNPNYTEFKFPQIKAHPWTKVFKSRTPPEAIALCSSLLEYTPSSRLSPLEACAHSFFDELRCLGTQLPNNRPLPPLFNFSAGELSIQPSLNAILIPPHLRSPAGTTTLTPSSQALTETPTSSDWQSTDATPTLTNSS
T1 sequence (P49841 whole entry, looked up): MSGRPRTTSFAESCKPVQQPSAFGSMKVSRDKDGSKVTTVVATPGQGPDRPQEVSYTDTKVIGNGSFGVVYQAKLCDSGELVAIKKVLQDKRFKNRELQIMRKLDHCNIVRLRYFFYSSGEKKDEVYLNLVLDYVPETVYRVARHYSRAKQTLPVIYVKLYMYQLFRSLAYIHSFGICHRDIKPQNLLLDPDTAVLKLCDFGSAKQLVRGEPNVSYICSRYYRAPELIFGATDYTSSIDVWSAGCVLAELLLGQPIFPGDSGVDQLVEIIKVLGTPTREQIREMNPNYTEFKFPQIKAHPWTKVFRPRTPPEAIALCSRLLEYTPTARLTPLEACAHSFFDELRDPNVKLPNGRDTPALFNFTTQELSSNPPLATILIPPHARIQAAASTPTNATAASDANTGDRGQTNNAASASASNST

[7] = target: T1, Glycogen synthase kinase-3; experiment: Inhibition of GSK3-mediated beta-catenin phosphorylation in human SH-SY5Y cells in presence of MG132 by ELISA

SMILES | IC50 [1] | logD [2] | solubility thermodynamic [3] | pKa [4] | IC50 [5] | IC50 (SH-SY5Y; Homo sapiens, SH-SY5Y, 48 h) | further results
COCCN1CCN(CCO/N=C2/C(=C3/C(=O)Nc4cc(Br)ccc43)Nc3ccccc32)CC1.Cl.Cl | 20 nM | 1.9 | 570 µg/mL | 7.47 | 400 nM | > 100000 nM | 
CCN(CC)C(=O)O/N=C1/C(=C2/C(=O)Nc3cc(Br)ccc32)Nc2ccccc21 | 30 nM |  |  |  | 10000 nM | > 100000 nM | 
Cl.Cl.O=C1Nc2cc(Br)ccc2/C1=C1/Nc2ccccc2/C1=N\OCCN1CCN(CCO)CC1 |  | 1.41 | 1140 µg/mL | 7.65 |  |  | 
O=C1Nc2cc(Br)ccc2/C1=C1/Nc2ccccc2/C1=N\OCC(O)CO (stereo unspecified) | 34 nM |  |  |  | 25 nM | 940 nM | 
O=C1Nc2cc(Br)ccc2/C1=C1/Nc2ccccc2/C1=N\OCCN1CCN(CCOCCO)CC1 [listing 1 of 2 here] |  |  |  |  |  |  | Activity (Rat1): Active
CCN(CC)CCO/N=C1/C(=C2/C(=O)Nc3cc(Br)ccc32)Nc2ccccc21.Cl | 27 nM | 1.19 | 192 µg/mL | 9.38 | 40 nM | > 100000 nM | 
CN1CCN(CCO/N=C2/C(=C3/C(=O)Nc4cc(Br)ccc43)Nc3ccccc32)CC1.Cl.Cl | 5 nM | 1.74 | 1500 µg/mL | 7.65 | 300 nM | 5400 nM | 
Cn1c(O)c(-c2[nH]c3ccccc3c2N=O)c2ccc(Br)cc21 |  |  |  |  |  |  | Activity [6]: inactive
Cl.O=C1Nc2cc(Br)ccc2/C1=C1/Nc2ccccc2/C1=N\OCCN1CCCC1 | 54 nM | 1.16 | 195 µg/mL | 9.18 | 100 nM | 4200 nM | 
O=C1Nc2cc(Br)ccc2/C1=C1/Nc2ccccc2/C1=N\OCCN(CCO)CCO |  |  |  |  |  | 6600 nM | 
O=C1Nc2cc(Br)ccc2/C1=C1/Nc2ccccc2/C1=N\OCCN1CCN(CCO)CC1 |  |  |  |  |  |  | IC50 [7]: 700 nM
CN(C)CCO/N=C1/C(=C2/C(=O)Nc3cc(Br)ccc32)Nc2ccccc21.Cl |  | 1.69 | 141 µg/mL | 8.59 |  |  | 
O=C1Nc2cc(Br)ccc2/C1=C1/Nc2ccccc2/C1=N\OCCN1CCN(CCOCCO)CC1 [listing 2 of 2 here] | 14 nM |  |  |  | 310 nM |  | IC50 [7]: 2900 nM
O=C1Nc2cc(Br)ccc2/C1=C1/Nc2ccccc2/C1=N\OCCO |  |  |  |  | > 10000 nM | > 100000 nM | 
O=C1Nc2cc(Br)ccc2/C1=C1/Nc2ccccc2/C1=N\OCCN1CCNCC1 |  |  |  |  |  |  | IC50 [7]: 150 nM; IC50 (SH-SY5Y; sh-sy5y): 13200 nM
CN1CCN(CCO/N=C2/C(=C3/C(=O)Nc4cc(Br)ccc43)Nc3ccccc32)CC1 | 7 nM |  |  |  | 400 nM |  | 
Cl.O=C1Nc2cc(Br)ccc2/C1=C1/Nc2ccccc2/C1=N\OCCN(CCO)CCO |  |  |  |  |  |  | IC50 [7]: 320 nM
Cl.Cl.O=C1Nc2cc(Br)ccc2/C1=C1/Nc2ccccc2/C1=N\OCCN1CCN(CCOCCO)CC1 | 33 nM | 1.46 | 4250 µg/mL | 7.58 | 330 nM | 97600 nM | 
O=C1Nc2cc(Br)ccc2/C1=C1/Nc2ccccc2/C1=N\OCCBr | 140 nM |  |  |  | > 10000 nM | > 100000 nM | 
COCCN1CCN(CCO/N=C2/C(=C3/C(=O)Nc4cc(Br)ccc43)Nc3ccccc32)CC1 | 11 nM |  |  |  | 500 nM |  | 
CN(CCO/N=C1/C(=C2/C(=O)Nc3cc(Br)ccc32)Nc2ccccc21)CC(O)CO (stereo unspecified) | 67 nM |  |  |  | 240 nM | 5800 nM | 
O=C1Nc2cc(Br)ccc2/C1=C1/Nc2ccccc2/C1=N\OCCN1CCCC1 | 26 nM |  |  |  | 130 nM |  | IC50 (SH-SY5Y; sh-sy5y): 5500 nM
CCN(CC)CCO/N=C1/C(=C2/C(=O)Nc3cc(Br)ccc32)Nc2ccccc21 | 35 nM |  |  |  | 20 nM |  | IC50 (SH-SY5Y; sh-sy5y): 78000 nM
Cl.Cl.O=C1Nc2cc(Br)ccc2/C1=C1/Nc2ccccc2/C1=N\OCCN1CCNCC1 |  | -0.87 | 1610 µg/mL | 8.85 | 180 nM |  | IC50 [7]: 220 nM; IC50 (SH-SY5Y; sh-sy5y): 5900 nM
